Test results reported in article PMC8359281 (Clinical Pharmacology in Drug Development, 2020).

Key:
[1] = cited from earlier work
[2] = tested on: free steroidogenic exposure; assay: Steroidogenic exposure and methylprednisolone/prednisone dose equivalence; type: in vivo, human; conditions: methylprednisolone 16 mg once daily; derived by equation 2 (5 × AUCτ + AUECτ)
In short: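 Steady-state data came from day 15 of oral methylprednisolone at 16 mg once daily. Free methylprednisolone AUCτ (noncompartmental) and free cortisol AUECτ over one dosing interval were combined by integrating the per-timepoint free steroidogenic concentration equation. Weekly free cortisol exposure was converted to methylprednisolone-equivalent dose, assuming dose-proportionality. Prednisone equivalents used a coefficient of 1.25.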

[3] = tested on: free cortisol; type: in vivo, human; conditions: oral methylprednisolone 16 mg once daily
In short: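 In a single-centre, open-label, parallel-group study, healthy adults (18-50 years, BMI 18.5-30 kg/m2, 51-99 kg, confined on site) took methylprednisolone orally at 16 mg once daily for 15 days. The dose was then tapered to 8 mg daily for 2 days and 4 mg daily for 2 days. Blood for plasma free cortisol was drawn predose and 0.25–24 h postdose on days 1 and 15.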

[4] = PK of ACTH1-24 after synthetic ACTH1-24 depot, phase 1 study; type: in vivo, human; conditions: postdosing of synthetic ACTH1-24 depot

For `C[C@H]1C[C@@H]2[C@H]([C@@H](O)C[C@@]3(C)[C@H]2CC[C@]3(O)C(=O)CO)[C@@]2(C)C=CC(=O)C=C12` [methylprednisolone], the “potency of systemic action relative to cortisol” value [1] is listed as 5 times, the “free steroidogenic exposure at steady state (AUECτSG)” value [2] is listed as 305 ng·h/mL and the “endogenous cortisol after administration” value [3] is listed as “negligible”.
With “ACTH1-24: the first 24 amino acids of adrenocorticotropic hormone; analyte measured in plasma after synthetic ACTH1-24 depot” the “time by which plasma concentrations fell below the quantification limit” value [4] was under 24 h.
